From ChEMBL document CHEMBL5058577, “EUbOPEN Chemogenomics Library 2 (Multiplex)” (2022)

Test system: U2OS
Test: Multiplex assay against U2OS
Type: toxicity, cell-based
Conditions: human
Outline: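 With compound added, live cells were imaged on a CQ1 microscope at 37°C and 5% CO2; staining with Hoechst33342, BioTracker Green Microtubule Cytoskeleton Dye, MitoTracker Red and Annexin V Alexa Fluor 680 had been done at seeding. The CellPathfinder machine-learning gating scheme split cells into Hoechst high-intensity objects or normal cells, normal cells into healthy, pyknosed or fragmented nuclei, and pyknosed cells into mitotic or apoptotic. The tubulin, mitochondrial-mass and membrane-permeability phenotypes are per cents of healthy-nucleus cells.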

[1] = 12 h, 1 µM, compound concentration 1 uM, replicate 1
[2] = 12 h, 1 µM, compound concentration 1 uM, replicate 2
[3] = 12 h, 10 µM, compound concentration 10 uM, replicate 1
[4] = 12 h, 10 µM, compound concentration 10 uM, replicate 2
[5] = 24 h, 1 µM, compound concentration 1 uM, replicate 1
[6] = 24 h, 1 µM, compound concentration 1 uM, replicate 2
[7] = 24 h, 10 µM, compound concentration 10 uM, replicate 1
[8] = 24 h, 10 µM, compound concentration 10 uM, replicate 2
[9] = 48 h, 1 µM, compound concentration 1 uM, replicate 1
[10] = 48 h, 1 µM, compound concentration 1 uM, replicate 2
[11] = 48 h, 10 µM, compound concentration 10 uM, replicate 1
[12] = 48 h, 10 µM, compound concentration 10 uM, replicate 2

## CC(C)c1noc(N2CCC(COc3ccc(-c4ccc(S(C)(=O)=O)cc4)nc3)CC2)n1 [GSK-1292263]
[1]
  Population Apoptotic (%): 72%
  Population Fragmented Nuclei (%): 27%
  Population Healthy Nuclei (%): 62%
  Population Hoechst High Intensity Objects (%): 2%
  Population Membrane Permeable-Phenotype (%): 3%
  Population Mitochondria Different-Phenotype (%): 2%
  Population Mitotic Cells (%): 27%
  Population Normal (%): 97%
  Population Pyknosed Nuclei (%): 10%
  Population Tubulin-Different-Phenotype (%): 0%
  Total Cell Count: 177
[2]
  Population Apoptotic (%): 100%
  Population Fragmented Nuclei (%): 16%
  Population Healthy Nuclei (%): 77%
  Population Hoechst High Intensity Objects (%): 1%
  Population Membrane Permeable-Phenotype (%): 4%
  Population Mitochondria Different-Phenotype (%): 0%
  Population Mitotic Cells (%): 0%
  Population Normal (%): 98%
  Population Pyknosed Nuclei (%): 5%
  Population Tubulin-Different-Phenotype (%): 2%
  Total Cell Count: 114
[3]
  Population Apoptotic (%): 90%
  Population Fragmented Nuclei (%): 31%
  Population Healthy Nuclei (%): 60%
  Population Hoechst High Intensity Objects (%): 2%
  Population Membrane Permeable-Phenotype (%): 10%
  Population Mitochondria Different-Phenotype (%): 6%
  Population Mitotic Cells (%): 10%
  Population Normal (%): 97%
  Population Pyknosed Nuclei (%): 7%
  Population Tubulin-Different-Phenotype (%): 6%
  Total Cell Count: 262
[4]
  Population Apoptotic (%): 100%
  Population Fragmented Nuclei (%): 20%
  Population Healthy Nuclei (%): 73%
  Population Hoechst High Intensity Objects (%): 0%
  Population Mitochondria Different-Phenotype (%): 8%
  Population Mitotic Cells (%): 0%
  Population Normal (%): 100%
  Population Pyknosed Nuclei (%): 5%
  Total Cell Count: 134
[5]
  Population Apoptotic (%): 63%
  Population Fragmented Nuclei (%): 32%
  Population Healthy Nuclei (%): 57%
  Population Hoechst High Intensity Objects (%): 1%
  Population Membrane Permeable-Phenotype (%): 5%
  Population Mitochondria Different-Phenotype (%): 2%
  Population Mitotic Cells (%): 36%
  Population Normal (%): 98%
  Population Pyknosed Nuclei (%): 9%
  Population Tubulin-Different-Phenotype (%): 3%
  Total Cell Count: 236
[6]
  Population Apoptotic (%): 66%
  Population Fragmented Nuclei (%): 15%
  Population Healthy Nuclei (%): 77%
  Population Hoechst High Intensity Objects (%): 0%
  Population Membrane Permeable-Phenotype (%): 2%
  Population Mitotic Cells (%): 33%
  Population Normal (%): 99%
  Population Pyknosed Nuclei (%): 6%
  Population Tubulin-Different-Phenotype (%): 1%
  Total Cell Count: 145
[7]
  Population Apoptotic (%): 92%
  Population Fragmented Nuclei (%): 25%
  Population Healthy Nuclei (%): 65%
  Population Hoechst High Intensity Objects (%): 0%
  Population Membrane Permeable-Phenotype (%): 10%
  Population Mitochondria Different-Phenotype (%): 3%
  Population Mitotic Cells (%): 7%
  Population Normal (%): 99%
  Population Pyknosed Nuclei (%): 9%
  Population Tubulin-Different-Phenotype (%): 3%
  Total Cell Count: 284
[8]
  Population Apoptotic (%): 66%
  Population Fragmented Nuclei (%): 15%
  Population Healthy Nuclei (%): 75%
  Population Hoechst High Intensity Objects (%): 2%
  Population Membrane Permeable-Phenotype (%): 6%
  Population Mitochondria Different-Phenotype (%): 5%
  Population Mitotic Cells (%): 33%
  Population Normal (%): 97%
  Population Pyknosed Nuclei (%): 8%
  Population Tubulin-Different-Phenotype (%): 2%
  Total Cell Count: 143
[9]
  Population Apoptotic (%): 77%
  Population Fragmented Nuclei (%): 23%
  Population Healthy Nuclei (%): 69%
  Population Hoechst High Intensity Objects (%): 2%
  Population Membrane Permeable-Phenotype (%): 3%
  Population Mitochondria Different-Phenotype (%): 3%
  Population Mitotic Cells (%): 22%
  Population Normal (%): 97%
  Population Pyknosed Nuclei (%): 6%
  Population Tubulin-Different-Phenotype (%): 2%
  Total Cell Count: 339
[10]
  Population Apoptotic (%): 90%
  Population Fragmented Nuclei (%): 15%
  Population Healthy Nuclei (%): 74%
  Population Hoechst High Intensity Objects (%): 1%
  Population Membrane Permeable-Phenotype (%): 6%
  Population Mitochondria Different-Phenotype (%): 2%
  Population Mitotic Cells (%): 10%
  Population Normal (%): 98%
  Population Pyknosed Nuclei (%): 10%
  Population Tubulin-Different-Phenotype (%): 1%
  Total Cell Count: 201
[11]
  Population Apoptotic (%): 87%
  Population Fragmented Nuclei (%): 22%
  Population Healthy Nuclei (%): 68%
  Population Hoechst High Intensity Objects (%): 4%
  Population Membrane Permeable-Phenotype (%): 6%
  Population Mitochondria Different-Phenotype (%): 2%
  Population Mitotic Cells (%): 12%
  Population Normal (%): 95%
  Population Pyknosed Nuclei (%): 9%
  Population Tubulin-Different-Phenotype (%): 2%
  Total Cell Count: 354
[12]
  Population Apoptotic (%): 83%
  Population Fragmented Nuclei (%): 12%
  Population Healthy Nuclei (%): 77%
  Population Hoechst High Intensity Objects (%): 1%
  Population Membrane Permeable-Phenotype (%): 5%
  Population Mitochondria Different-Phenotype (%): 4%
  Population Mitotic Cells (%): 16%
  Population Normal (%): 98%
  Population Tubulin-Different-Phenotype (%): 4%
  Total Cell Count: 189
